Like-named read-outs stand apart in the source and are kept apart here.
Tests used:
αIIbβ3_N305T = αIIbβ3_N305T (Homo sapiens, UniProt P05106+P08514, N331T); assay: MBC319.4 Fab LIBS epitope exposure on αIIbβ3_N305T transfectants; type: cell-based; settings: αIIbβ3 N305T transfectants, inhibitors at 100x Kd
Summary of the method: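 αIIbβ3_N305T transfectants of α5/αV-knockout Expi293F cells, harvested 48 h post-transfection and EDTA-washed. Incubated with 20 nM Alexa647-labelled MBC319.4 Fab and test compound in L-15 with 0.1% BSA, equilibrated 2 h at 22°C. Fab binding read by flow cytometry without washing, as MFI.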

[1] = target: αIIbβ3 on washed human platelets (Homo sapiens, UniProt P05106+P08514); assay: Platelets LIBS exposure assay; type: cell-based
αIIbβ3 on washed human platelets, sequence (P08514 32-887 limits assumed): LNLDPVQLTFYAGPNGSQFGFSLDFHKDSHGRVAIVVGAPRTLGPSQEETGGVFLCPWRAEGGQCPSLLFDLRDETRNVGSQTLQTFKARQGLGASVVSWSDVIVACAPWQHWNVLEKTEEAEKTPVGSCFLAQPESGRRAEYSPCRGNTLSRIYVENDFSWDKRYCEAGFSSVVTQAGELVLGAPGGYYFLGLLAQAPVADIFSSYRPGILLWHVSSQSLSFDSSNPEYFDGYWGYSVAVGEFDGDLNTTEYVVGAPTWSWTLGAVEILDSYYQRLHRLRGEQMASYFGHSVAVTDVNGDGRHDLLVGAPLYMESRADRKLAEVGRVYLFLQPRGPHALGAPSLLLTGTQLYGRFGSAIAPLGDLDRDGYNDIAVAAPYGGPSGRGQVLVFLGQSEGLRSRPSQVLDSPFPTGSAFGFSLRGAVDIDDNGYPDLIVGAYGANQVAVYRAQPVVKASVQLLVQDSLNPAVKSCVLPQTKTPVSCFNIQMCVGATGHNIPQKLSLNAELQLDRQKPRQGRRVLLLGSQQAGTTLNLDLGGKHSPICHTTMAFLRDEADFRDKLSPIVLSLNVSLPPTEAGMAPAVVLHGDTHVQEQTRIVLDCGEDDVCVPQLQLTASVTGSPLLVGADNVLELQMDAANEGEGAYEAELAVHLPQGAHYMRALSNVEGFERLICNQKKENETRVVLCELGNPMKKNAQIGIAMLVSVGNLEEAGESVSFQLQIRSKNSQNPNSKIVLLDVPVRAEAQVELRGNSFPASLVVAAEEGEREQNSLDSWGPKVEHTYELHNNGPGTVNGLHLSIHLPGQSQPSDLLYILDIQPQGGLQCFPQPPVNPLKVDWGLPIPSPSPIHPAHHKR
αIIbβ3 on washed human platelets, sequence (P08514 891-1039 partner limits assumed): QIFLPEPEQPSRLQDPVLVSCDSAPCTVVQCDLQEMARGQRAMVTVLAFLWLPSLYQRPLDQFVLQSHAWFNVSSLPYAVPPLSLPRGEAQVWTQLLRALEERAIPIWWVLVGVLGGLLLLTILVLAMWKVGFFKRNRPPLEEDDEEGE
αIIbβ3 on washed human platelets, sequence (P05106 27-788): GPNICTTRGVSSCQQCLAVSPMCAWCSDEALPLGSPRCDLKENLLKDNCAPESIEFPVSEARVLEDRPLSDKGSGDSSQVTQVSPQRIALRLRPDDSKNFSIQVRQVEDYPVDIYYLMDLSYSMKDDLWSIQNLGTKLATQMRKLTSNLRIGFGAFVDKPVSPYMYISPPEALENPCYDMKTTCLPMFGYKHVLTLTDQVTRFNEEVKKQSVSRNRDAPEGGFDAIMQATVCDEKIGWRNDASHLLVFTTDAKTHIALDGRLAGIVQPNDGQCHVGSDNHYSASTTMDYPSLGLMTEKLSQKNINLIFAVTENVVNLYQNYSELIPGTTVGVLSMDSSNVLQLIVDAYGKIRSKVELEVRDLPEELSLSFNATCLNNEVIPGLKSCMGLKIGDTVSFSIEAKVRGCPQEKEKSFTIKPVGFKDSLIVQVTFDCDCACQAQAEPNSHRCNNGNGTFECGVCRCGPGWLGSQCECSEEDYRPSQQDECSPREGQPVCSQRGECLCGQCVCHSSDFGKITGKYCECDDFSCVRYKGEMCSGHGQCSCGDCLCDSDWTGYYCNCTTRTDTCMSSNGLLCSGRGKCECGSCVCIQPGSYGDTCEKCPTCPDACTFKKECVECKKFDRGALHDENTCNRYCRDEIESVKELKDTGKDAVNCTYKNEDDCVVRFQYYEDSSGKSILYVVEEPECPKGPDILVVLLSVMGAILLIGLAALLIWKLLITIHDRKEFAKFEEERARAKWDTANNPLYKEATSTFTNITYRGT
Summary of the method: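 Blood from drug-free healthy donors was taken into acid-citrate-dextrose. PRP was spun (140xg, 12 min), given PGE1 at 50 ng/ml, pelleted, washed in citrate-dextrose buffer pH 6.5 and resuspended in Tyrode's pH 7.4 with 1% BSA and 1 mM Ca²⁺/Mg²⁺. […] Read-out was unwashed flow cytometry MFI, over three days with two donors.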

[2] = tested on: clot retraction in human PRP; assay: Clot retraction in platelet-rich plasma; type: cell-based; settings: thrombin
Summary of the method: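 Citrated human PRP pre-incubated 20 min at RT with test compound or buffer (in Tyrode's buffer + 1% BSA) at several concentrations. Glass-tube clot retraction started with thrombin (7.5 U/ml stock) at 37°C and imaged every 15 min. Retraction = 1 − (clot area/whole reaction area). IC50 at 30 and 90 min from a three-parameter inhibitor-response fit. Three runs, PRP from three donors.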

αIIbβ3 WT = αIIbβ3 WT (Homo sapiens, UniProt P05106+P08514); assay: MBC319.4 Fab LIBS epitope exposure on αIIbβ3 WT transfectants; type: cell-based; settings: inhibitors at 100x Kd
αIIbβ3 WT, sequence (P08514 32-887 limits assumed): as the sequence (P08514 32-887 limits assumed) above
αIIbβ3 WT, sequence (P08514 891-1039 partner limits assumed): as the sequence (P08514 891-1039 partner limits assumed) above
αIIbβ3 WT, sequence (P05106 27-788): as the sequence (P05106 27-788) above
Summary of the method: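 Cells transiently transfected with αIIbβ3 received valproic acid (3 mM final) and glucose (0.4%) at 24 h, and were washed at 48 h in EDTA-containing then plain L-15/0.1% BSA. Cells were incubated with 20 nM Alexa647-MBC319.4 Fab plus inhibitor (Kd from FITC-echistatin competition on WT transfectants) in L15/0.1% BSA, 22°C for 2 h. Read-out was unwashed flow cytometry.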

[3] = tested on: αIIbβ3 WT and αIIbβ3_N305T; type: binding; settings: Expi293F transfectants, L15 medium with 0.1% BSA
Summary of the method: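 Expi293F cells with α5 and αV knocked out, transiently co-transfected with αIIb plus β3 or β3_N305T; valproic acid (3 mM) and glucose (0.4%) added at 24 h. At 48 h, cells washed with EDTA-containing L-15/0.1% BSA, then plain assay medium. 10^6 cells/ml incubated with FITC-echistatin and varying test compound, 2 h at 22°C; unwashed flow cytometry. Probe Kd from titration against 5 nM AF647-MBC319.4 Fab. Compound Kd from nonlinear least-squares fits with integrin concentration as a parameter, with error propagation.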

αIIbβ3 headpiece [4] = target: T1, αIIbβ3 headpiece (Homo sapiens, UniProt P05106+P08514)
T1 sequence (P08514 32-488 limits assumed): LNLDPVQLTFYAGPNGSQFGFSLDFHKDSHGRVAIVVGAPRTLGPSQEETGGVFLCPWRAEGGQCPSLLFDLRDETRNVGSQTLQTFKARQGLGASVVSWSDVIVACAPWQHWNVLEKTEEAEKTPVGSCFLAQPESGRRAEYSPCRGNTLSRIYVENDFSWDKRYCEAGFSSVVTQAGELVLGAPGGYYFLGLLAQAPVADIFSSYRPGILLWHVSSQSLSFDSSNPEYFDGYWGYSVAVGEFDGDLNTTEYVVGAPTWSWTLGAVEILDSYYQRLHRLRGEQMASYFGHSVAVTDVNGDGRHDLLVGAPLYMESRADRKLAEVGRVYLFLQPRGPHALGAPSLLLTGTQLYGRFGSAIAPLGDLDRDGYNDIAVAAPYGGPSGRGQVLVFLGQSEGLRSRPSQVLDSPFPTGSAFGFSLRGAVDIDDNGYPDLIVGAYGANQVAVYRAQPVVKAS
T1 sequence (P05106 27-498 limits assumed): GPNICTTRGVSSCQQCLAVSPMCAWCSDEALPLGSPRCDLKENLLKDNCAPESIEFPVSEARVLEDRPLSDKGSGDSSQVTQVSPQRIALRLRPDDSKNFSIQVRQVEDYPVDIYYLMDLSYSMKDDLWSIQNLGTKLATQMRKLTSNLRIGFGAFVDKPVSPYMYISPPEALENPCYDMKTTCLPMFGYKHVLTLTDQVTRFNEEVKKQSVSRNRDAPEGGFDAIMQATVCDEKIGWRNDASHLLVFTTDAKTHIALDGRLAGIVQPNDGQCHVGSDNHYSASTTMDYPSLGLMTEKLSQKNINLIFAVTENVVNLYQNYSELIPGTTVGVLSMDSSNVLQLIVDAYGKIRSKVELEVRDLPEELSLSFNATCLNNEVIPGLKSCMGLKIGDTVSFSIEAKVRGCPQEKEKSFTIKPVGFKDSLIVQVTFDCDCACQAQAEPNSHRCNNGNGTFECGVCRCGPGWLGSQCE
Summary of the method: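 Closed αIIbβ3 headpiece–10E5 Fab crystals stabilised in 15% PEG 8000, 0.2 M ammonium sulfate, 0.1 M Tris-HCl pH 8.9, with glycerol raised in 5% steps to 15%. Compound (0.1-1 mM) added in the final 20% glycerol cryo step, with 1 mM MgCl2/1 mM CaCl2 or 2 mM MnCl2/0.2 mM CaCl2. Soaked 4 h, plunge-frozen in liquid N2. Synchrotron diffraction data collected, then structure refinement.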

αIIbβ3 headpiece [5] = target: T1, αIIbβ3 headpiece; assay: Size-exclusion chromatography; type: biochemical; settings: 10 μM drug
Summary of the method: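 Superdex 200 column equilibrated with 10 µM test compound in HEPES-buffered saline containing either 1 mM Mg2+/1 mM Ca2+ or 2 mM Mn2+/0.2 mM Ca2+. αIIbβ3 headpiece (30 µg) pre-incubated 30 min at RT with 60 µM compound in matching buffer, then chromatographed. Hydrodynamic radius taken from elution. Two runs, or one, per compound; controls ≥3.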

αIIbβ3 on platelets = settings: Mg2+ ref Baba et al., 2001; cited from earlier work
[6] = 2012, cited from earlier work
αIIbβ3 = settings: patients with acute coronary syndrome ref Cox et al., 2000; cited from earlier work
WT αIIbβ3 = assay: Competition with FITC-echistatin binding to WT αIIbβ3 transfectant in serum; settings: 95% serum compared to 0.1% BSA
α5β1 = settings: ref Li et al., 2017; cited from earlier work
[7] = after activation with thrombin 0.5 U/ml

αIIbβ3_N305T, sequence (P08514 32-887 limits assumed): as the sequence (P08514 32-887 limits assumed) above
αIIbβ3_N305T, sequence (P08514 891-1039 partner limits assumed): as the sequence (P08514 891-1039 partner limits assumed) above
αIIbβ3_N305T, sequence (P05106 27-788 N331T): as the sequence (P05106 27-788) above, with N305T counted along it

Compound | LIBS (MBC319.4) epitope exposure (αIIbβ3_N305T) | LIBS epitope exposure (integrin extension) on washed platelets ([1]; absence of thrombin) | LIBS epitope exposure (integrin extension) on washed platelets [1, 7] | inhibition of clot retraction [2] | LIBS (MBC319.4) epitope exposure (αIIbβ3 WT) | effect on structure of closed αIIbβ3 headpiece in crystals (αIIbβ3 headpiece [4]; soaked in Mg2+) | effect on αIIbβ3 headpiece opening in gel filtration (αIIbβ3 headpiece [5]; 1 mM Mg2+/1 mM Ca2+) | other results
NCC(=O)Nc1cncc(-c2nn3c(=O)cc(N4CCNCC4)nc3s2)c1 [RUC-4] | no effect on LIBS epitope expression | no significant effect | no effect on integrin extension | effective | no effect on LIBS epitope expression |  |  | affinity for activated mutant (β3 N305T) compared with WT αIIbβ3 [3]: indistinguishable
N=C(N)c1ccc(C(=O)N[C@@H](Cc2ccc([N+](=O)[O-])cc2)C(=O)N2CCc3nn(CC(=O)O)cc3C2)cc1 [UR-2922] | significantly suppressed LIBS induction |  | decreased | effective |  | no structural perturbation | neither UR-2922 nor BMS4 increased the hydrodynamic radius | effect on structure of closed αIIbβ3 headpiece in crystals (αIIbβ3 headpiece [4]; soaked in Mn2+): no structural perturbation; effect on αIIbβ3 headpiece opening in gel filtration (αIIbβ3 headpiece [5]; 2 mM Mn2+/0.2 mM Ca2+): shifted the headpiece to a smaller hydrodynamic radius than the control; LIBS epitopes on platelets (αIIbβ3 on platelets): not to induce LIBS epitopes
CCOCc1cc(OC)c(-c2ccc(C[C@H](NC(=O)c3c(F)cccc3F)C(=O)O)cc2)c(OC)c1 [firategrast] |  |  |  |  |  |  |  | gadolinium-enhanced lesions ([6]; highest dose ref Miller et al.): significant decrease; gadolinium-enhanced lesions ([6]; lowest dose ref Miller et al.): significant increase; gadolinium-enhanced lesions ([6]; middle dose ref Miller et al.): lack of effect
CCOC(=O)CCNC(=O)N[C@H]1CCN(c2ccc(C(=N)N)cc2)C1=O [orbofiban] |  |  |  |  |  |  |  | platelet activation markers in treated patients (αIIbβ3): increased αIIbβ3 conformational change, antibody-stimulated thromboxane B2 production, and CD63 expression
CCCCS(=O)(=O)N[C@@H](Cc1ccc(OCCCCC2CCNCC2)cc1)C(=O)O [tirofiban] |  | Stronger extension |  | effective | next strongest | Ser-123 displaced water 1 to coordinate directly to the MIDAS metal ion | caused the headpiece to elute earlier in gel filtration | decrease of affinity in 95% serum (WT αIIbβ3): 1.8 fold; hydrodynamic radius of αIIbβ3 headpiece (αIIbβ3 headpiece [5]; 2 mM Mn2+/0.2 mM Ca2+): ~ 5.36 nm
fibronectin |  |  |  |  |  |  |  | higher affinity for the open than the closed conformation (α5β1): 6,000 fold

Reference: publication PMC9494814 (Cell, 2022)
